{"data": "Results collected from several papers", "organism": "Hepatitis C virus", "observed": "viral replication", "mode": "inhibitor", "notes": "replicon", "note": "Compare with care: the assays were run in different laboratories."}
{"SMILES": "C=C1CC[C@H](O)C/C1=C/C=C1\\CCC[C@]2(C)[C@@H]([C@H](C)/C=C/[C@H](C)C(C)C)CC[C@@H]12", "assay": "luciferase", "test system": "BM4-5, GETYPE1B", "setting": "5 days", "EC50 [nM]": 14200}
{"SMILES": "COC(=O)N[C@H](C(=O)N1CCC[C@H]1c1ncc(-c2ccc(-c3ccc(-c4cnc([C@@H]5CCCN5C(=O)[C@@H](NC(=O)OC)C(C)C)[nH]4)cc3)cc2)[nH]1)C(C)C", "test system": "GETYPE1B", "EC50 [nM]": 0.009}
{"SMILES": "O=C1OC[C@H]2OC(O)[C@H](O)[C@@H](O)[C@@H]2OC(=O)c2cc(O)c(O)c(O)c2-c2c(O)c(O)c3oc(=O)c4c(c(O)c(O)c5oc(=O)c2c3c54)-c2c1cc(O)c(O)c2O (mixture of isomers)", "test system": "Huh-7, GETYPE2A", "setting": "48 h", "EC50 [nM]": "> 150000"}
{"SMILES": "CCN1CCN(C2c3ccccc3-c3ccc(Br)cc32)CC1 (stereo not shown)", "test system": "Huh-7.5.1, GETYPE2A", "setting": "48 h", "EC50 [nM]": "> 1000"}
{"SMILES": "C=C1/C(=C\\C=C2/CCC[C@]3(C)[C@@H]([C@H](C)CCCC(C)(C)O)CC[C@@H]23)C[C@@H](O)C[C@@H]1O", "assay": "luciferase", "test system": "GETYPE2A", "setting": "72 h", "EC50 [nM]": 5430}
{"SMILES": "COc1nc(N)nc2c1ncn2[C@@H]1O[C@H](COP(=O)(N[C@@H](C)C(=O)OCC(C)(C)C)Oc2cccc3ccccc23)[C@@H](O)[C@@]1(C)O (stereo partly shown)", "test system": "GETYPE1A", "setting": "96 h", "EC50 [nM]": 1.4}
{"SMILES": "CC(C)(C)OC(=O)N[C@H]1CCCCC/C=C\\[C@@H]2C[C@@]2(C(=O)NS(=O)(=O)C2CC2)NC(=O)[C@@H]2C[C@@H](OC(=O)N3Cc4cccc(F)c4C3)CN2C1=O", "test system": "Huh-7, GETYPE1A GETYPE1B", "setting": "96 h", "EC50 [nM]": 0.57}
{"SMILES": "C[C@H](NC(=O)OCc1ccccc1)C(=O)Nc1ccc(C2S/C(=N\\c3cccc(F)c3)N(Cc3ccco3)C2=O)cc1 (stereo partly shown)", "test system": "Huh-7, GETYPE1B", "EC50 [nM]": 570}
{"SMILES": "O=C1O[C@H]2[C@@H]3OC(=O)c4cc(O)c(O)c(O)c4-c4c(O)c(O)c5oc(=O)c6c(c(O)c(O)c7oc(=O)c4c5c76)-c4c(cc(O)c(O)c4O)C(=O)OC[C@H]3OC(O)[C@@H]2OC(=O)c2cc(O)c(O)c(O)c2-c2c1cc(O)c(O)c2O (mixture of isomers)", "test system": "Huh-7, GETYPE2A", "setting": "48 h", "EC50 [nM]": "~100000"}
{"SMILES": "CN1CCN([C@@H](c2ccccc2)c2ccc(Cl)cc2)CC1", "test system": "Huh-7.5.1, GETYPE2A", "setting": "48 h", "EC50 [nM]": 24}
